Results pooled from the literature.
Each line is one published result; the experiments were not run side by side.
Cell line: Vero
Effect on: cell growth or viability

Compound | test | conditions | IC50
COc1cccc(CCNCc2c(N)nc(N)nc2C2CCCCC2)c1 | SRB | – | 23 µM
CC(C)(C)Nc1c(-c2ccccc2N)nc2cnccn12 | MTT | 48 h | 85 µM
Oc1ncnc2cc(Nc3nc(-c4ccc(Cl)cc4)cs3)ccc12 | MTT | – | > 50 µM
Nc1nc(N)c(CNCCc2ccc(F)cc2)c(C2CCCCC2)n1 | SRB | – | 22 µM
O=c1[nH]cc(F)c(=O)[nH]1 | MTT | 72 h | 5.19 µM
CC(C)(C)Nc1c(-c2ccccc2[N+](=O)[O-])nc2cnccn12 | MTT | 48 h | > 100 µM
Cc1ccc(C)n1-c1ccc(-c2nnc(-c3ccccc3Cl)[nH]2)cc1 | MTT | 72 h | 222 µM
Oc1ncnc2cc(Nc3nc(-c4ccccc4)cs3)ccc12 | MTT | – | > 50 µM
Nc1nc(N)c(CNCCc2ccc(Cl)c(Cl)c2)c(C2CCCCC2)n1 | SRB | – | 21 µM
Cc1[nH]c(=O)c(CNC(=O)c2ccc(F)nc2)c2c1CCCC2 | MTT | 72 h | > 50 µg/mL
CC1(C)N=C(N)N=C(N)N1c1ccc(Cl)cc1 | SRB | – | > 100 µM
O=[N+]([O-])c1ccc(-c2nc3ccccn3c2NC2CCCCC2)cc1 | MTT | 48 h | 85 µM
NNC(=O)c1ccncc1 | MTT | 72 h | > 450 µM
N#Cc1nn(-c2ccc(N=Nc3ccccc3)cc2)c(=N)n(S(=O)(=O)c2ccc(N)cc2)c1=O | – | – | 55.2 µM
N=C1C(Cl)=C(N)C(=O)c2[nH]cc(C(O)CO)c21 (stereo not drawn) | MTT | 72 h | 14 µM
COc1ccccc1CCNCc1c(N)nc(N)nc1C1CCCCC1 | SRB | – | 21 µM
O=[N+]([O-])c1ccc(-c2csc(Nc3ccc4c(O)ncnc4c3)n2)cc1 | MTT | – | > 50 µM

Compound | test | conditions | IC50
COc1cc(OC)cc(-c2ccc(C(=O)NCc3c4c(c(C)[nH]c3=O)CCCC4)cc2)c1 | MTT | 72 h | > 50 µg/mL
NC1=NN(c2ccc([N+](=O)[O-])cc2[N+](=O)[O-])C(=O)C1=NNc1ccc(N=Nc2ccccc2)cc1 | – | – | 45.1 µM
O=[N+]([O-])c1ccc(/C(O)=C/C(=S)S)cc1 | MTT | 48 h | 255 µg/mL
COc1ccccc1CCNCc1c(N)nc(N)nc1-c1ccccc1 | SRB | – | > 100 µM
COc1cccc2c1C(=O)c1c(O)c3c(c(O)c1C2=O)C[C@@](O)(C(=O)CO)C[C@@H]3O[C@H]1C[C@H](N)[C@H](O)[C@H](C)O1 | MTT | 48 h | 14 µM
Cc1ccc(-c2csc(Nc3ccc4c(O)ncnc4c3)n2)cc1 | MTT | – | > 50 µM
Nc1nc(N)c(CNCCc2ccc(Cl)cc2Cl)c(C2CCCCC2)n1 | SRB | – | 16 µM
Cc1ccc(C)n1-c1ccc(-c2nnc(S)s2)cc1 | MTT | 72 h | 221 µM
CC(C)(C)Nc1c(-c2ccc([N+](=O)[O-])cc2)nc2cnccn12 | MTT | 48 h | 80 µM
Nc1nc(N)c(CNCCc2ccccc2F)c(C2CCCCC2)n1 | SRB | – | 22 µM
CN(C)c1ccc(-c2nc3cnccn3c2N)cc1 | MTT | 48 h | 91 µM
C#Cc1cccc(Nc2ncnc3cc(OCCOC)c(OCCOC)cc23)c1 | MTT | – | > 30 µM
Nc1ccc(-c2nc3ccccn3c2N)cc1 | MTT | 48 h | 88 µM
Cc1cc(=O)[nH]n1C(=O)c1ccc(-n2c(C)ccc2C)cc1 | MTT | 72 h | 202 µM
Oc1ncnc2cc(Nc3nc(-c4ccc(C(F)(F)F)cc4)cs3)ccc12 | MTT | – | > 50 µM
CN(C)c1ccc(-c2nc3ccccn3c2N)cc1 | MTT | 48 h | 70 µM
